Data: ChEMBL document CHEMBL1165950, “Design and synthesis of new potent anticancer pyrazoles with high FLT3 kinase inhibitory selectivity” (Bioorg Med Chem, 2010)

Legend:
Assay type in all cases: functional
NCI/ADR-RES [1] = experiment: Cytotoxicity against human NCI/ADR-RES cells assessed as cell growth at 10 uM; details: read-out: Activity
Outline: (§1)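 NCI-60 screen: cells grown in RPMI 1640 with 5% FBS and 2 mM L-glutamine, plated at 5000–40,000 cells/well according to doubling time, and preincubated 24 h at 37 °C, 5% CO2. The single 10 µM dose (DMSO stock) was added, then incubated 48 h. Cells were TCA-fixed and stained with 0.4% SRB, read at 515 nm, and growth % calculated against time-zero and control plates.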

SF-268 = experiment: Cytotoxicity against human SF268 cells assessed as cell growth at 0.001 uM after 48 hrs by sulforhodamine B assay; details: SF-268, 48 h, read-out: Activity
T47D = experiment: Cytotoxicity against human T47D cells assessed as cell growth at 0.001 uM after 48 hrs by sulforhodamine B assay; details: read-out: Activity
MDA-MB-435 [2] = experiment: Growth inhibition of human MDA-MB-435 cells after 48 hrs by sulforhodamine B assay; details: MDA-MB-435, 48 h; for CC50: read-out: LC50 (the source's name)
Outline: (§2)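 NCI 60-cell screen, five-dose mode. Cells grown in RPMI 1640 with 5% FBS and 2 mM L-glutamine and plated at 5000-40,000 cells/well according to doubling time. After 24 h preincubation, a Tz plate was TCA-fixed. Five concentrations (10-fold or 1/2 log dilutions) were applied for 48 h at 37 °C. SRB staining read at 515 nm. IC50 taken from [(Ti-Tz)/(C-Tz)]×100 = 50.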

UACC-62 = experiment: Cytotoxicity against human UACC62 cells assessed as cell growth at 10 uM after 48 hrs by sulforhodamine B assay; details: UACC-62, 48 h, read-out: Activity
NCI-H522 [3] = experiment: Cytotoxicity against human NCI-H522 cells assessed as cell growth at 0.01 uM after 48 hrs by sulforhodamine B assay; details: NCI-H522, 48 h, read-out: Activity
M14 = experiment: Cytotoxicity against human M14 cells assessed as cell growth at 10 uM; details: read-out: Activity; outline: as §1
MCF7 [4] = experiment: Cytotoxicity against human MCF7 cells assessed as cell growth at 0.01 uM after 48 hrs by sulforhodamine B assay; details: MCF7, 48 h, read-out: Activity
OVCAR-8 = experiment: Cytotoxicity against human OVCAR8 cells assessed as cell growth at 0.01 uM after 48 hrs by sulforhodamine B assay; details: OVCAR-8, 48 h, read-out: Activity
MDA-MB-231 = experiment: Cytotoxicity against human MDA-MB-231 cells assessed as cell growth at 10 uM; details: read-out: Activity; outline: as §1
SF-295 [5] = experiment: Growth inhibition of human SF295 cells after 48 hrs by sulforhodamine B assay; details: SF-295, 48 h; for CC50: read-out: LC50 (the source's name); outline: as §2
CAKI-1 [6] = experiment: Cytotoxicity against human Caki1 cells assessed as cell growth at 10 uM; details: read-out: Activity
Outline: (§3)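 Single-dose NCI-60 screen at 10 µM. Cells were grown in RPMI 1640 with 5% FBS and 2 mM L-glutamine, then treated for 48 h at 37 °C. Protein was measured by SRB staining with absorbance at 515 nm. Percentage growth was recorded, and inhibition percentage was calculated as 100 minus growth percentage.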

NCI/ADR-RES [7] = experiment: Cytotoxicity against human NCI/ADR-RES cells assessed as cell growth at 10 uM after 48 hrs by sulforhodamine B assay; details: read-out: Activity
SK-MEL-2 = experiment: Cytotoxicity against human SK-MEL-2 cells assessed as cell growth at 10 uM; details: read-out: Activity; outline: as §1
UACC-257 = experiment: Cytotoxicity against human UACC257 cells assessed as cell growth at 10 uM; details: read-out: Activity; outline: as §1
MCF7 [8] = experiment: Cytotoxicity against human MCF7 cells assessed as cell growth at 10 uM; details: read-out: Activity; outline: as §1
NCI-H522 [9] = experiment: Growth inhibition of human NCI-H522 cells after 48 hrs by sulforhodamine B assay; details: NCI-H522, 48 h; for CC50: read-out: LC50 (the source's name); outline: as §2
CAKI-1 [10] = experiment: Cytotoxicity against human Caki1 cells assessed as cell growth at 100 nM after 48 hrs by sulforhodamine B assay; details: CAKI-1, 48 h, read-out: Activity
A549 = experiment: Cytotoxicity against human A549 cells assessed as cell growth at 10 uM; details: read-out: Activity; outline: as §3
CCRF-CEM = experiment: Cytotoxicity against human CCRF-CEM cells assessed as cell growth at 100 nM after 48 hrs by sulforhodamine B assay; details: read-out: Activity
Outline: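 NCI-60 five-dose screen. Cells were grown in RPMI 1640 with 5% FBS and 2 mM L-glutamine, plated at 5000–40,000 cells/well and preincubated for 24 h. Time-zero plates were TCA-fixed. DMSO-solubilized drug was added at five concentrations (10-fold or ½-log serial dilutions) for 48 h at 37 °C, 5% CO2. Cells were TCA-fixed, stained with 0.4% SRB and read at 515 nm. Percent growth used time-zero, control and test absorbances.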

MDA-MB-468 = experiment: Cytotoxicity against human MDA-MB-468 cells assessed as cell growth at 0.001 uM after 48 hrs by sulforhodamine B assay; details: MDA-MB-468, 48 h, read-out: Activity
HCT-116 = experiment: Cytotoxicity against human HCT116 cells assessed as cell growth at 10 uM; details: read-out: Activity; outline: as §3
NCI-H322M = experiment: Cytotoxicity against human NCI-H322M cells assessed as cell growth at 1 uM after 48 hrs by sulforhodamine B assay; details: read-out: Activity
OVCAR-5 = experiment: Cytotoxicity against human OVCAR5 cells assessed as cell growth at 10 uM; details: read-out: Activity; outline: as §1
MDA-MB-435 [11] = experiment: Cytotoxicity against human MDA-MB-435 cells assessed as cell growth at 1 uM after 48 hrs by sulforhodamine B assay; details: MDA-MB-435, 48 h, read-out: Activity
SW-620 = experiment: Cytotoxicity against human SW620 cells assessed as cell growth at 10 uM; details: read-out: Activity; outline: as §1
MOLT-4 [12] = experiment: Cytotoxicity against human MOLT4 cells assessed as cell growth at 0.001 uM after 48 hrs by sulforhodamine B assay; details: MOLT-4, 48 h, read-out: Activity
MDA-MB-435 [13] = experiment: Cytotoxicity against human MDA-MB-435 cells assessed as cell growth at 0.001 uM after 48 hrs by sulforhodamine B assay; details: MDA-MB-435, 48 h, read-out: Activity
TK-10 [14] = experiment: Cytotoxicity against human TK10 cells assessed as cell growth at 0.01 uM after 48 hrs by sulforhodamine B assay; details: TK-10, 48 h, read-out: Activity
HOP-92 = experiment: Cytotoxicity against human HOP92 cells assessed as cell growth at 1 uM after 48 hrs by sulforhodamine B assay; details: HOP-92, 48 h, read-out: Activity
TK-10 [15] = experiment: Cytotoxicity against human TK10 cells assessed as cell growth at 0.001 uM after 48 hrs by sulforhodamine B assay; details: TK-10, 48 h, read-out: Activity
SNB-19 = experiment: Cytotoxicity against human SNB19 cells assessed as cell growth at 100 nM after 48 hrs by sulforhodamine B assay; details: SNB-19, 48 h, read-out: Activity
SF-295 [16] = experiment: Cytotoxicity against human SF295 cells assessed as cell growth at 10 uM; details: read-out: Activity; outline: as §1
MOLT-4 [17] = experiment: Cytotoxicity against human MOLT4 cells assessed as cell growth at 1 uM after 48 hrs by sulforhodamine B assay; details: MOLT-4, 48 h, read-out: Activity

SMILES | growth at 10 µM (NCI/ADR-RES [1]) [%] | growth at 0.001 µM (SF-268) [%] | growth at 0.001 µM (T47D) [%] | GI50 (MDA-MB-435 [2]) [nM] | TGI (MDA-MB-435 [2]) [nM] | CC50 (MDA-MB-435 [2]) [nM] | growth at 10 µM (UACC-62) [%] | growth at 0.01 µM (NCI-H522 [3]) [%] | growth at 10 µM (M14) [%] | growth at 0.01 µM (MCF7 [4]) [%] | growth at 0.01 µM (OVCAR-8) [%] | growth at 10 µM (MDA-MB-231) [%] | GI50 (SF-295 [5]) [nM] | TGI (SF-295 [5]) [nM] | CC50 (SF-295 [5]) [nM] | growth at 10 µM (CAKI-1 [6]) [%] | growth at 10 µM (NCI/ADR-RES [7]) [%] | growth at 10 µM (SK-MEL-2) [%] | growth at 10 µM (UACC-257) [%] | growth at 10 µM (MCF7 [8]) [%] | further results
COc1cc(C)cc(-c2c(-c3ccnc(-c4ccc(C(C)=O)cc4)c3)cnn2CC#N)c1 | 60.1 | 97 | 93 | 1930 | > 100000 | > 100000 | 35 | 81 | 50.5 | 92 | 83 | 63.8 | 5840 | > 100000 | > 100000 | 70.4 | 11 | 73.7 | 92.8 | 21.9 | GI50 (NCI-H522 [9]): 1930 nM; TGI (NCI-H522 [9]): 6960 nM; CC50 (NCI-H522 [9]): > 100000 nM; growth at 0.1 µM (CAKI-1 [10]): 86%; growth at 10 µM (A549): 91.4%; growth at 0.1 µM (CCRF-CEM): 84%; growth at 0.001 µM (MDA-MB-468): 92%; growth at 10 µM (HCT-116): 23.4%; growth at 1 µM (NCI-H322M): 69%; growth at 10 µM (OVCAR-5): 95%; growth at 1 µM (MDA-MB-435 [11]): 17%; growth at 10 µM (SW-620): 56.1%; growth at 0.001 µM (MOLT-4 [12]): 102%; growth at 0.001 µM (MDA-MB-435 [13]): 100%; growth at 0.01 µM (TK-10 [14]): 100%; growth at 1 µM (HOP-92): -9%; growth at 0.001 µM (TK-10 [15]): 103%; growth at 0.1 µM (SNB-19): 99%; growth at 10 µM (SF-295 [16]): 93.2%; growth at 1 µM (MOLT-4 [17]): 7%
COc1cc(C)cc(-c2c(-c3ccnc(-c4ccc(N(C)C)cc4)c3)cnn2CC#N)c1 | -15.4 | 98 | 90 | 22.6 | 66.9 | > 100000 | 16 | -7 | -17.5 | 56 | 28 | 18.7 | 52.9 | 315 | > 100000 | 15.9 | 3 | 49.3 | 83.8 | 2.45 | GI50 (NCI-H522 [9]): 27 nM; TGI (NCI-H522 [9]): 84.6 nM; CC50 (NCI-H522 [9]): 3220 nM; growth at 0.1 µM (CAKI-1 [10]): -21%; growth at 10 µM (A549): 22.2%; growth at 0.1 µM (CCRF-CEM): 11%; growth at 0.001 µM (MDA-MB-468): 93%; growth at 10 µM (HCT-116): -32.4%; growth at 1 µM (NCI-H322M): 34%; growth at 10 µM (OVCAR-5): 77.7%; growth at 1 µM (MDA-MB-435 [11]): -29%; growth at 10 µM (SW-620): 16.6%; growth at 0.001 µM (MOLT-4 [12]): 96%; growth at 0.001 µM (MDA-MB-435 [13]): 88%; growth at 0.01 µM (TK-10 [14]): 75%; growth at 1 µM (HOP-92): -20%; growth at 0.001 µM (TK-10 [15]): 99%; growth at 0.1 µM (SNB-19): 27%; growth at 10 µM (SF-295 [16]): 4.06%; growth at 1 µM (MOLT-4 [17]): -2%
